ARFGAP1 inhibitor: inhibits rat ARF GTPase activating protein 1; Q62848; 0.26% of 360,000 active; Arfgap1-stimulated ARF1 GTP hydrolysis, GDP FP detection; inhibition, % at 16.5 µM;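 active = inhibition above a per-plate limit, mean inhibition of low control wells plus 3 SD, cut at about 25% in these data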
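Material: truncated rat Arfgap1 GAP domain; Incubation: compound-enzyme preincubation 20 min, reaction 120 min, detection 60 min, 25 °C; Read-out: percent inhibition of Arfgap1-stimulated GTP hydrolysis; Technique: FP, GDP Alexa 633 tracer displaced from anti-GDP antibody, 620/688 nm; Controls: No-Arfgap1 wells (100%) versus DMSO full-reaction wells (0%); Replication: single well per compound.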
MBD2 DNA inh: blocks human MBD2 binding to methylated DNA. Q9UBB5. TR-FRET, MBD2 binding to methylated oligonucleotide. inhibition, % at 4.4 µM. 0.31% of 370,000 active. AID 686964; in the data active = inhibition above about 13%
TDP2 inh: TDP2 (human) inhibition, absorbance primary screen; O95551; recombinant TDP2, T5PNP hydrolysis, p-nitrophenol absorbance 415 nm; inhibition, % at 12.8 µM; 0.34% of 370,000 active; AID 720702;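 active = inhibition above the mean of all tested compounds plus 3 SD, set per campaign, cut at about 25% in these data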
Target sequence (O95551 whole entry, looked up): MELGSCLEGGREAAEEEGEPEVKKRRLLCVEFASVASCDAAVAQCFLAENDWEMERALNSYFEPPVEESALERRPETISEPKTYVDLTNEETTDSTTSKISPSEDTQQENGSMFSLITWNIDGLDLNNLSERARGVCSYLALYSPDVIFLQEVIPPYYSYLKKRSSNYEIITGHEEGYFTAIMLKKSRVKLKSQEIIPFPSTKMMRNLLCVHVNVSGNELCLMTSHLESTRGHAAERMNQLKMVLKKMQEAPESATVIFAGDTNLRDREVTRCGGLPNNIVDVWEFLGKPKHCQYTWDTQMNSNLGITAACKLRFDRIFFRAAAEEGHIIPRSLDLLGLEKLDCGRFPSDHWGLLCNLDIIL
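System: recombinant human TDP2 / Amount: 120 nM TDP2 per well / Also added: 5 mM T5PNP chromogenic substrate / Doses: 12.8 µM single point, 1% DMSO / Incubation: 2 h at 37 °C / Detection: p-Nitrophenol epi absorbance / Evaluation: % inhibition relative to enzyme-containing and enzyme-free wells / Repeats: singlicate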
ASAP1 GAP inh: blocks human ASAP1-stimulated Arf1 GTP hydrolysis; Q9ULH1; GDP FP detection; inhibition, % at 16.5 µM; 0.19% of 360,000 active; AID 624377; in the data active = inhibition above about 25%
Target sequence (Q9ULH1 325-724 limits assumed): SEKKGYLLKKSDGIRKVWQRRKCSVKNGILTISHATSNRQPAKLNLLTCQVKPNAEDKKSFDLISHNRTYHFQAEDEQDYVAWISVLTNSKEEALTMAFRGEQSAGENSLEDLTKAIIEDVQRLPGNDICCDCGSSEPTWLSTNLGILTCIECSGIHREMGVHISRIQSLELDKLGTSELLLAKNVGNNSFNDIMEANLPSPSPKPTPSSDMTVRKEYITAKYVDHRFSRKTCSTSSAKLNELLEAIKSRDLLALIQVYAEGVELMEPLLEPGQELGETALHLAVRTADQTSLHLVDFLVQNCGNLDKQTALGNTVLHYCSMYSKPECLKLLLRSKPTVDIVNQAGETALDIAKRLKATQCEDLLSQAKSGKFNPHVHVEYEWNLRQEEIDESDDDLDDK
UHRF1 binding: human UHRF1 methylated DNA binding inhibitors; AID 687016; inhibition, % at 4.4 µM; UHRF1 binding to methylated oligo, TR-FRET; 0.75% of 370,000 active; in the data active = inhibition above about 21%;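 also: UHRF1 SRA domain binding a hemimethylated CpG hairpin DNA probe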
LEDGF integ inh: blocks HIV-1 LEDGF/p75-dependent DNA integration | TR-FRET IN-LEDGF/p75 DNA integration, Eu/Cy5 | inhibition, % at 3.7 µM | 0.64% of 370,000 active;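 active = inhibition above the screen-wide mean plus 3 SD, cut at about 13% in these data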;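 also: signal is the Cy5 over europium emission ratio at 671 and 618 nm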
ARFGAP1 confirm: rat ARFGAP1 inhibition, confirmed; inhibition, % at 16.5 µM; ARFGAP1-stimulated ARF1 GTP hydrolysis, GDP tracer FP; 30% of 890 active; shares compounds with ARFGAP1 inhibitor;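 active = average inhibition over triplicates above the hit cutoff set in the earlier primary screen, cut at about 25% in these data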
Of the large screens only hits and unclear results are named; the others gave an inactive call (follow-up assays come after a bar, where shown). The list is not random: actives were taken first. Their share in the collection is about 2%.

O=C(CC(=O)Nc1ccccc1C(F)(F)F)Nc1ccccc1C(F)(F)F	none
Cc1c(C(=O)NN)nn(-c2ccc(Cl)cc2)c(=O)c1C#N	ARFGAP1 inhibitor 25 | ARFGAP1 confirm inactive
OCC1(Cc2cccc(F)c2)CCN(Cc2ccc3cccc(F)c3n2)CC1	ARFGAP1 inhibitor 25 | ARFGAP1 confirm inactive
CCCC(=O)NC(=S)Nc1sc2c(c1C(N)=O)CCC2	none
CC1CC(C)CN(S(=O)(=O)CC23CCC(CC2=O)C3(C)C)C1 (centres undefined)	ARFGAP1 inhibitor 25 | ARFGAP1 confirm inactive
COc1cc(OC)cc(C(=O)Nc2ccccc2-c2nnn(CC(=O)Nc3cc(C)on3)n2)c1	ARFGAP1 inhibitor 25 | ARFGAP1 confirm 31
CC(C)(C)c1ccc(-c2nnc3n2N=C(c2ccc4ccccc4c2)CS3)cc1	none (no result: ARFGAP1 inhibitor, ASAP1 GAP inh)
OCCOCCNc1ncnc2sc(-c3ccccc3)cc12	ARFGAP1 inhibitor 36 | ARFGAP1 confirm inactive
COc1cc(/C=N/NC(=O)c2cc(-c3cccc(Br)c3)nc3ccccc23)cc(OC)c1O	ARFGAP1 inhibitor 27 | ARFGAP1 confirm inactive
NS(=O)(=O)c1ccc(NC(=O)CN2CCN(Cc3ccccc3)CC2)cc1	none
O=C(N/N=C/c1ccc(Cl)cc1)C(=O)N1CCCCCC1	ARFGAP1 inhibitor 25, UHRF1 binding 27 | ARFGAP1 confirm inactive
CCOC(=O)C1=C(CBr)NC(=O)NC1C (centres undefined)	ARFGAP1 inhibitor 33 | ARFGAP1 confirm inactive
COc1cc2c(cc1OC)C(C(=O)Nc1cc(OC)c(OC)c(OC)c1)C(c1cccnc1)N(C)C2=O (centres undefined)	none
Cc1sc2nc(SCC(=O)N3CC(C)OC(C)C3)n(C)c(=O)c2c1C (centres undefined)	ARFGAP1 inhibitor 26 | ARFGAP1 confirm inactive
Cn1c(/C(C#N)=C/c2ccc(O)cc2)nc2ccccc21	ARFGAP1 inhibitor 25 | ARFGAP1 confirm inactive
N=C1C(=O)OCC1c1ccccc1NC(=O)Nc1ccccc1 (centres undefined)	none
C=C(C)CC1(NC(C)c2ccccc2)CCCCC1 (centres undefined)	ARFGAP1 inhibitor 31 | ARFGAP1 confirm inactive
COc1ccc(CN2CCC(CNC(=O)NCc3ccccc3)CC2)cc1	none (no result: ARFGAP1 inhibitor, ASAP1 GAP inh)
Oc1ccc2ccccc2c1CNc1ccc2ccccc2c1	ARFGAP1 inhibitor 30 | ARFGAP1 confirm inactive
CC(C)C(=O)Nc1cc2c3c(c1)CCC(=O)N3CCC2	ARFGAP1 inhibitor 25 | ARFGAP1 confirm inactive
COCC(C)n1c(C)cc(C(=O)CN2c3cccc4cccc(c34)S2(=O)=O)c1C (centres undefined)	ARFGAP1 inhibitor 29 | ARFGAP1 confirm 26
CCCCNC(=O)C1CCCN1C(=O)Nc1cc(Cl)cc(Cl)c1 (centres undefined)	none (no result: ARFGAP1 inhibitor, ASAP1 GAP inh)
CCOc1ccc(-c2csc(N3CCC(C(N)=O)CC3)n2)cc1	none (no result: ARFGAP1 inhibitor, ASAP1 GAP inh)
Cc1cccc(-c2nnc(SCC(=O)c3ccc(F)cc3)n2C)c1	none (no result: ARFGAP1 inhibitor, ASAP1 GAP inh)
Cc1ccc(S(=O)(=O)N2CCC(=O)N(CCOC(=O)Nc3ccc(C)c(C)c3)CC2)cc1	ARFGAP1 inhibitor 35 | ARFGAP1 confirm inactive
Cc1nc(CSc2ccc(Cl)cc2)cc(N2CC(C)OC(C)C2)n1 (centres undefined)	ARFGAP1 inhibitor 25 | ARFGAP1 confirm inactive
COc1cccc(/C=N/Nc2cc(N3CCOCC3)ncn2)c1O	ARFGAP1 inhibitor 29 | ARFGAP1 confirm 43
COc1cc(NC(=O)c2csc(N)n2)cc(C(=O)Nc2cccc(C(F)(F)F)c2)c1	none
CC(C)N=c1scc(-c2ccco2)n1/N=C/c1ccc(O)c(O)c1	none
C[C@H]1CN([C@@H](C)CO)S(=O)(=O)c2ccc(C#CC3CC3)cc2O[C@@H]1CN(C)S(C)(=O)=O	none
O=C(Nc1ccc(Cl)cc1)C1CCCN1S(=O)(=O)c1cccnc1 (centres undefined)	none (no result: ARFGAP1 inhibitor, ASAP1 GAP inh)
COc1ccc(C=NNC(=O)NN=Cc2ccc(OC)c(OC)c2)cc1OC	ARFGAP1 inhibitor 38 | ARFGAP1 confirm 55
COc1ccc(CNC(=O)c2sc(=O)n(Cc3ccc(-c4ccccc4)cc3)c2C)cc1OC	ARFGAP1 inhibitor 26 | ARFGAP1 confirm inactive
COc1ccccc1NS(=O)(=O)c1cc2c(cc1C)NC(=O)CO2	ARFGAP1 inhibitor 51 | ARFGAP1 confirm inactive
Cc1cc2[nH]c(=O)c(=O)[nH]c2cc1S(=O)(=O)N1CCC(C)CC1	ARFGAP1 inhibitor 32 | ARFGAP1 confirm inactive
COc1cc(O)c(CC=C(C)C)c(O)c1C(=O)CCc1ccc(O)cc1	ARFGAP1 inhibitor 29, UHRF1 binding 23 | ARFGAP1 confirm 29
Cc1cc(C)cc(OCC(=O)OCc2cc([N+](=O)[O-])cc3c2OCOC3)c1	none
CC1=C(C(=O)N(C)C)CC(CC(=O)NCc2cccs2)C(=O)N1Cc1ccccc1 (centres undefined)	none
O[C@H](COc1cccc(Br)c1)CN1CCC(C(O)(c2ccccc2)c2ccccc2)CC1	none (no result: ARFGAP1 inhibitor, ASAP1 GAP inh)
NC1=NC(=O)/C(=C/c2cccc(-c3ccc(S(N)(=O)=O)cc3)c2)S1	ARFGAP1 inhibitor 28 | ARFGAP1 confirm inactive
Cc1ccccc1NC(=O)CN1CCCC1	none
COc1ccc(-n2cc(CN(C)C(C)c3ccncn3)c(-c3cccc(F)c3)n2)cc1 (centres undefined)	ARFGAP1 inhibitor 27 | ARFGAP1 confirm inactive
CCOc1ccccc1C(=O)N(CN1CCCC1=O)c1cccc(Cl)c1	ARFGAP1 inhibitor 38 | ARFGAP1 confirm inactive
O=C(N1CCOCC1)N1CC[C@H]2[C@H](CCCN2Cc2cc(F)cc(F)c2)C1	none (no result: ARFGAP1 inhibitor, ASAP1 GAP inh)
COc1ccccc1/C=N\NC(=O)c1cccc(S(=O)(=O)N(C)C)c1	none (no result: ARFGAP1 inhibitor, ASAP1 GAP inh)
COc1ccc(-n2c(SCC(=O)Nc3ccc(S(=O)(=O)Nc4nccs4)cc3)nnc2-c2cccs2)cc1	none (no result: ARFGAP1 inhibitor, ASAP1 GAP inh)
COc1cccc(C(=O)Cn2c(Br)nc3c2c(=O)n(C)c(=O)n3C)c1	ARFGAP1 inhibitor 28 | ARFGAP1 confirm inactive
COc1ccc(NC(=S)NCCc2ccccc2)c(OC)c1	none
CN1/C(=C/C2CC(=O)NC2=O)C(C)(C)c2ccccc21 (centres undefined)	ARFGAP1 inhibitor 31 | ARFGAP1 confirm inactive
Cc1ccc(-n2c(C)nn(Cc3ccc([N+](=O)[O-])cc3)c2=O)cc1	none
COc1cc(OC)cc(C(=O)N[C@H](C(=O)NCCc2c[nH]c3ccccc23)C(C)C)c1	none
